Data published in ChEMBL document CHEMBL4017489, “Design, Synthesis, and Evaluation of New Selective NM23-H2 Binders as c-MYC Transcription Inhibitors via Disruption of the NM23-H2/G-Quadruplex Interaction” (J Med Chem, 2017).
Activity calls are given as the source filed them. The rule behind the calls is not given here.

Key:
[1] = Binding affinity to biotin-labeled 18-mer duplex DNA hairpin (unknown origin) at 40 uM after 30 mins by SPR analysis
[2] = biological target: T1, Nucleoside diphosphate kinase B (Homo sapiens, UniProt P22392); assay: Binding affinity to N-terminal NT-647-NHS labeled NM23-H2 (unknown origin) after 30 mins by MST analysis
T1 sequence (P22392 whole entry): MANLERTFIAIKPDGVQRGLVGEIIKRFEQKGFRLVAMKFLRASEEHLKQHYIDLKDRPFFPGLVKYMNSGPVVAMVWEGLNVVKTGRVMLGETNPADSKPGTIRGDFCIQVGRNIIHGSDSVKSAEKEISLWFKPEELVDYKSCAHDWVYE
Procedure, shortened: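 NM23-H2 N-terminally labeled with RED-NHS dye (20 μM protein, 30 min dark, RT), free dye removed; 200 nM labeled protein with compound from 500 μM, 16 twofold steps, 30 min RT in 50 mM Tris-HCl pH 7.4, 150 mM NaCl, 10 mM MgCl2, 0.05% Tween-20; KD at half-plateau.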

[3] = Binding affinity to Htg21 telomeric G-quadruplex DNA (unknown origin) at 40 uM after 30 mins by SPR analysis
[4] = biological target: T1, Nucleoside diphosphate kinase B; assay: Binding affinity to NM23-H2 (unknown origin) by SPR analysis
[5] = biological target: T1, Nucleoside diphosphate kinase B; assay: Binding affinity to NM23-H2 (unknown origin) up to 40 uM by SPR analysis
[6] = biological target: T1, Nucleoside diphosphate kinase B; assay: Binding affinity to NM23-H2 (unknown origin) assessed as ratio of Kd for protein interaction with biotin-labeled Pu22 c-myc G-quadruplex DNA in presence and absence of compound after 1 hr by ELISA

Row | Compound | Activity [1] | Kd [2] | Activity [3] | Kd [4] | Activity [5] | Ratio [6]
1 | COc1ccc(/C=C2\CCn3c2nc2cc(NCCCN(C)C)c(F)cc2c3=O)cc1OC | inactive | 19.2 µM | inactive | 15.8 µM |  | 
2 | CCN(CC)CCCNc1cc2nc3n(c(=O)c2cc1F)CC/C3=C\c1ccc(N(CC)CC)cc1O | inactive | 11.7 µM | inactive | 13.9 µM |  | 2.1 to 2.6
3 | CN(C)CCCNc1cc2nc3n(c(=O)c2cc1F)CC/C3=C\c1ccc(O)c(O)c1 | inactive | 10.7 µM | inactive | 9.2 µM |  | 
4 | CCN(CC)CCCNc1cc2nc3n(c(=O)c2cc1F)CC/C3=C\c1ccc(C(F)(F)F)cc1 | inactive | 59.4 µM | inactive |  | inactive | 
5 | CCN(CC)CCCNc1cc2nc3n(c(=O)c2cc1F)CC/C3=C\c1ccc(N2CCOCC2)cc1 | inactive | 55.3 µM | inactive |  | inactive | 
6 | CCN(CC)CCCNc1cc2nc3n(c(=O)c2cc1F)CC/C3=C\c1ccc(F)cc1 | inactive | 61.6 µM | inactive |  | inactive | 
7 | CCN(CC)CCCNc1cc2nc3n(c(=O)c2cc1F)CC/C3=C\c1ccc(N2CCCCC2)cc1 | inactive |  | inactive |  | inactive | 
8 | CCN(CC)CCCNc1cc2nc3n(c(=O)c2cc1F)CC/C3=C\c1cc(OC)c(OC)c(OC)c1 | inactive | 28.2 µM | inactive | 16.3 µM |  | 
9 | CCN(CC)CCCNc1cc2nc3n(c(=O)c2cc1F)CC/C3=C\c1ccc(/C=C/c2ccccn2)cc1 | inactive | 20.8 µM | inactive | 13.8 µM |  | 2.1 to 2.6
10 | CCN(CC)CCCNc1cc2nc3n(c(=O)c2cc1F)CC/C3=C\c1ccc(OC)c(OC)c1 | inactive | 25.1 µM | inactive | 17.1 µM |  | 
11 | O=c1c2cc(F)c(NCCCN3CCOCC3)cc2nc2n1CC/C2=C\c1ccc(N2CCOCC2)cc1 | inactive |  | inactive |  | inactive | 
12 | CCN(CC)CCCNc1cc2nc3n(c(=O)c2cc1F)CC/C3=C\c1ccccc1OC | inactive | 72.8 µM | inactive |  | inactive | 
13 | CCN(CC)CCCNc1cc2nc3n(c(=O)c2cc1F)CC/C3=C\c1ccc(C(C)C)cc1 | inactive |  | inactive |  | inactive | 
14 | CCCOc1ccc(/C=C2\CCn3c2nc2cc(NCCCN(C)C)c(F)cc2c3=O)cc1 | inactive | 21 µM | inactive | 20.6 µM |  | 
15 | COc1cc(/C=C2\CCn3c2nc2cc(NCCCN(C)C)c(F)cc2c3=O)cc(OC)c1O | inactive | 16.5 µM | inactive | 13.3 µM |  | 
16 | C#CCOc1ccc(/C=C2\CCn3c2nc2cc(NCCN(C)C)c(F)cc2c3=O)cc1 | inactive | 27.5 µM | inactive |  | inactive | 
17 | CN(C)CCNc1cc2nc3n(c(=O)c2cc1F)CC/C3=C\c1ccc(C=O)cc1 | inactive | 68 µM | inactive |  | inactive | 
18 | CCN(CC)c1ccc(/C=C2\CCn3c2nc2cc(NCCCN4CCOCC4)c(F)cc2c3=O)cc1 | inactive |  | inactive |  | inactive | 
19 | CCN(CC)c1ccc(/C=C2\CCn3c2nc2cc(NCCN(C)C)c(F)cc2c3=O)cc1 | inactive | 45.7 µM | inactive |  | inactive | 
20 | C#CCOc1ccc(/C=C2\CCn3c2nc2cc(NCCCN(C)C)c(F)cc2c3=O)cc1 | inactive | 8.9 µM | inactive | 25.6 µM |  | 
21 | CCN(CC)CCCNc1cc2nc3n(c(=O)c2cc1F)CC/C3=C\c1ccc(OC)cc1 | inactive | 23.5 µM | inactive | 15.4 µM |  | 
22 | COc1cc(/C=C2\CCn3c2nc2cc(NCCCN4CCOCC4)c(F)cc2c3=O)cc(OC)c1OC | inactive | 23.6 µM | inactive | 18.5 µM |  | 

Continued, values first:

Row | Activity [1] | Kd [2] | Activity [3] | Kd [4] | Activity [5] | Ratio [6] | Compound
23 | inactive | 56 µM | inactive |  | inactive |  | O=c1c2cc(F)c(N3CCOCC3)cc2nc2n1CC/C2=C\c1ccc(OCc2ccccc2)cc1O
24 | inactive | 10.8 µM | inactive | 11.5 µM |  | > 3 | O=c1c2cc(F)c(NCCCN3CCCC3)cc2nc2n1CC/C2=C\c1ccc(OCc2ccccc2)cc1O
25 | inactive | 16.9 µM | inactive | 14.3 µM |  |  | O=c1c2cc(F)c(NCCCN3CCOCC3)cc2nc2n1CC/C2=C\c1ccc(OCc2ccccc2)cc1O
26 | inactive | 22.3 µM | inactive | 18.4 µM |  | 2.1 to 2.6 | O=c1c2cc(F)c(NCCCN3CCOCC3)cc2nc2n1CC/C2=C\c1ccc(OCc2ccccc2)cc1
27 | inactive |  | inactive |  | inactive |  | CC(C)c1ccc(/C=C2\CCn3c2nc2cc(NCCCN4CCOCC4)c(F)cc2c3=O)cc1
28 | inactive | 25.8 µM | inactive | 16.7 µM |  | > 3 | CCN(CC)CCCNc1cc2nc3n(c(=O)c2cc1F)CC/C3=C\c1ccc(OCc2ccccc2)c(O)c1
29 | inactive | 6.4 µM | inactive | 8.1 µM |  | > 3 | CN(C)CCNc1cc2nc3n(c(=O)c2cc1F)CC/C3=C\c1ccc(OCc2ccccc2)cc1O
30 | inactive |  | inactive | 38 µM |  |  | O=Cc1ccc(/C=C2\CCn3c2nc2cc(NCCCN4CCOCC4)c(F)cc2c3=O)cc1
31 | inactive | 16.3 µM | inactive | 12.4 µM |  |  | CN(C)CCCNc1cc2nc3n(c(=O)c2cc1F)CC/C3=C\c1ccc(Oc2ccccc2)cc1
32 | inactive | 16.1 µM | inactive | 13.2 µM |  | > 3 | CN(C)CCCNc1cc2nc3n(c(=O)c2cc1F)CC/C3=C\c1ccc(OCc2ccccc2)c(O)c1
33 | inactive | 25.6 µM | inactive | 28.4 µM |  |  | COc1ccc(/C=C2\CCn3c2nc2cc(NCCCN4CCOCC4)c(F)cc2c3=O)cc1
34 | inactive | 44.2 µM | inactive |  | inactive |  | O=c1c2cc(F)c(NCCCN3CCOCC3)cc2nc2n1CC/C2=C\c1ccc(F)cc1
35 | inactive |  | inactive |  | inactive |  | O=c1c2cc(F)c(NCCCN3CCOCC3)cc2nc2n1CC/C2=C\c1ccc(C(F)(F)F)cc1
36 | inactive |  | inactive |  | inactive |  | O=c1c2cc(F)c(NCCCN3CCOCC3)cc2nc2n1CC/C2=C\c1ccc(N2CCCCC2)cc1
